Assay results published in ChEMBL document CHEMBL1126808, “Asymmetric synthesis and biological evaluation of beta-L-(2R,5S)- and alpha-L-(2R,5R)-1,3-oxathiolane-pyrimidine and -purine nucleosides as potential anti-HIV agents” (J Med Chem, 1993).

Legend:
[1] = tested on: Human immunodeficiency virus 1; experiment: Cytotoxicity against human peripheral blood mononuclear (PBM) cells […]; assay type: functional
Method in brief: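 Uninfected PHA-stimulated human PBM cells were cultured with or without drug, then aliquots were counted in trypan blue. IC50 came from a median-effect plot of dose–effect data.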

[2] = tested on: Human immunodeficiency virus; experiment: Anti-HIV-1 activity against human peripheral blood mononuclear (PBM) cells infected with HIV-1 strain LAV; assay type: functional, organism-based
Method in brief: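 Mitogen-stimulated human PBM cells infected with HIV-1 LAV at MOI 0.1 (titred by limiting dilution in PBM cells). Compounds were diluted into medium from 40 mM DMSO stocks (final DMSO <0.25%) and added about 45 min after infection. Read-out was supernatant RT level. EC50 came from a median-effect plot of dose–effect data.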

Question: What does the source list for `OC[C@@H]1O[C@@H](n2cnc3c(Cl)ncnc32)CS1`?
Answer: IC50 [1]: > 100 µM; EC50 ([2]; Human immunodeficiency virus 1): 2.75 µM

Question: Which results are given for `Nc1ncnc2c1ncn2[C@@H]1CS[C@H](CO)O1`?
Answer: IC50 [1]: > 100 µM; EC50 ([2]; Human immunodeficiency virus 1): 1.01 µM

Question: Which results are given for `O=c1[nH]c(=O)n([C@H]2CS[C@H](CO)O2)cc1Br`?
Answer: IC50 [1]: > 100 µM; EC50 ([2]; Human immunodeficiency virus 1): 121 µM

Question: Which results are given for `Nc1nc(=O)n([C@H]2CS[C@H](CO)O2)cc1F`?
Answer: IC50 [1]: > 100 µM; EC50 ([2]; Human immunodeficiency virus 1): 0.43 µM

Question: For `Cc1cn([C@H]2CS[C@H](CO)O2)c(=O)[nH]c1=O`, which IC50 [1] is on record?
Answer: > 100 µM

Question: What about the EC50 ([2]; Human immunodeficiency virus 1) of the same molecule?
Answer: 4.4 µM

Question: Which results are given for `Cc1cn([C@H]2CS[C@H](CO)O2)c(=O)nc1N`?
Answer: IC50 [1]: > 100 µM; EC50 ([2]; Human immunodeficiency virus 1): 0.45 µM

Question: With `Nc1nc(Cl)c2ncn([C@@H]3CS[C@H](CO)O3)c2n1` as the molecule, how does the IC50 [1] read?
Answer: > 100 µM

Question: And the EC50 ([2]; Human immunodeficiency virus 1)?
Answer: 9.8 µM

Question: What does the source list for `Cc1cn([C@@H]2CS[C@H](CO)O2)c(=O)[nH]c1=O`?
Answer: IC50 [1]: > 100 µM; EC50 ([2]; Human immunodeficiency virus 1): 34.3 µM

Question: For `OC[C@@H]1O[C@H](n2cnc3c(O)ncnc32)CS1`, which IC50 [1] is on record?
Answer: > 100 µM

Question: What about the EC50 ([2]; Human immunodeficiency virus 1) of the same molecule?
Answer: > 100 µM

Question: How did the IC50 [1] turn out when `Nc1nc(Cl)c2ncn([C@H]3CS[C@H](CO)O3)c2n1` was run?
Answer: > 100 µM

Question: And the EC50 ([2]; Human immunodeficiency virus 1)?
Answer: 42.1 µM

Question: Which results are given for `O=c1[nH]c(=O)n([C@H]2CS[C@H](CO)O2)cc1Cl`?
Answer: IC50 [1]: > 100 µM; EC50 ([2]; Human immunodeficiency virus 1): > 100 µM

Question: What does the source list for `O=c1[nH]c(=O)n([C@H]2CS[C@H](CO)O2)cc1I`?
Answer: IC50 [1]: > 100 µM; EC50 ([2]; Human immunodeficiency virus 1): 157 µM

Question: For `O=c1ccn([C@@H]2CS[C@H](CO)O2)c(=O)[nH]1`, which IC50 [1] is on record?
Answer: > 100 µM

Question: And the EC50 ([2]; Human immunodeficiency virus 1)?
Answer: 11.7 µM

Question: `OC[C@@H]1O[C@@H](n2cnc3c(O)ncnc32)CS1` was tested. Which IC50 [1] did it give?
Answer: > 100 µM

Question: And the EC50 ([2]; Human immunodeficiency virus 1)?
Answer: > 100 µM

Question: How did the IC50 [1] turn out when `Nc1nc(=O)n([C@@H]2CS[C@H](CO)O2)cc1Cl` was run?
Answer: > 100 µM

Question: And the EC50 ([2]; Human immunodeficiency virus 1)?
Answer: 31.8 µM

Question: Which results are given for `O=c1[nH]c(=O)n([C@@H]2CS[C@H](CO)O2)cc1F`?
Answer: IC50 [1]: > 100 µM; EC50 ([2]; Human immunodeficiency virus 1): > 100 µM

Question: With `Nc1nc(=O)n([C@H]2CS[C@H](CO)O2)cc1Br` as the molecule, how does the IC50 [1] read?
Answer: > 100 µM

Question: What about the EC50 ([2]; Human immunodeficiency virus 1) of the same molecule?
Answer: > 100 µM

Question: What does the source list for `O=c1[nH]c(=O)n([C@@H]2CS[C@H](CO)O2)cc1Cl`?
Answer: IC50 [1]: > 100 µM; EC50 ([2]; Human immunodeficiency virus 1): > 100 µM

Question: `O=c1[nH]c(=O)n([C@@H]2CS[C@H](CO)O2)cc1I` was tested. Which IC50 [1] did it give?
Answer: > 100 µM

Question: And the EC50 ([2]; Human immunodeficiency virus 1)?
Answer: 92.9 µM

Question: With `Nc1nc(O)c2ncn([C@@H]3CS[C@H](CO)O3)c2n1` as the molecule, how does the IC50 [1] read?
Answer: > 100 µM

Question: What about the EC50 ([2]; Human immunodeficiency virus 1) of the same molecule?
Answer: 10.2 µM

Question: Which results are given for `CNc1ncnc2c1ncn2[C@@H]1CS[C@H](CO)O1`?
Answer: IC50 [1]: > 100 µM; EC50 ([2]; Human immunodeficiency virus 1): 15 µM

Question: Which results are given for `OC[C@@H]1O[C@H](n2cnc3c(Cl)ncnc32)CS1`?
Answer: IC50 [1]: > 100 µM; EC50 ([2]; Human immunodeficiency virus 1): 1.44 µM

Question: `CNc1ncnc2c1ncn2[C@H]1CS[C@H](CO)O1` was tested. Which IC50 [1] did it give?
Answer: > 100 µM

Question: And the EC50 ([2]; Human immunodeficiency virus 1)?
Answer: 13 µM

Question: For `Nc1ncnc2c1ncn2[C@H]1CS[C@H](CO)O1`, which IC50 [1] is on record?
Answer: > 100 µM

Question: What about the EC50 ([2]; Human immunodeficiency virus 1) of the same molecule?
Answer: 78.9 µM

Question: How did the IC50 [1] turn out when `Nc1nc(F)nc2c1ncn2[C@@H]1CS[C@H](CO)O1` was run?
Answer: > 100 µM

Question: And the EC50 ([2]; Human immunodeficiency virus 1)?
Answer: 16.3 µM

Question: With `Nc1nc(=O)n([C@@H]2CS[C@H](CO)O2)cc1I` as the molecule, how does the IC50 [1] read?
Answer: > 100 µM

Question: What about the EC50 ([2]; Human immunodeficiency virus 1) of the same molecule?
Answer: 0.14 µM

Question: How did the IC50 [1] turn out when `Nc1nc(=O)n([C@@H]2CS[C@H](CO)O2)cc1Br` was run?
Answer: > 100 µM

Question: And the EC50 ([2]; Human immunodeficiency virus 1)?
Answer: 2.51 µM

Question: Which results are given for `O=c1[nH]c(=O)n([C@H]2CS[C@H](CO)O2)cc1F`?
Answer: IC50 [1]: > 100 µM; EC50 ([2]; Human immunodeficiency virus 1): > 100 µM

Question: With `Nc1nc(F)nc2c1ncn2[C@H]1CS[C@H](CO)O1` as the molecule, how does the IC50 [1] read?
Answer: > 100 µM

Question: What about the EC50 ([2]; Human immunodeficiency virus 1) of the same molecule?
Answer: 15.8 µM

Question: What does the source list for `Cc1cn([C@@H]2CS[C@H](CO)O2)c(=O)nc1N`?
Answer: IC50 [1]: > 100 µM; EC50 ([2]; Human immunodeficiency virus 1): 1.9 µM

Question: Which IC50 [1] does the source give for `O=c1ccn([C@H]2CS[C@H](CO)O2)c(=O)[nH]1` here?
Answer: > 100 µM

Question: What about the EC50 ([2]; Human immunodeficiency virus 1) of the same molecule?
Answer: 32.8 µM

Question: `O=c1[nH]c(=O)n([C@@H]2CS[C@H](CO)O2)cc1Br` was tested. Which IC50 [1] did it give?
Answer: > 100 µM

Question: And the EC50 ([2]; Human immunodeficiency virus 1)?
Answer: > 100 µM

Question: How did the IC50 [1] turn out when `Nc1nc(=O)n([C@H]2CS[C@H](CO)O2)cc1I` was run?
Answer: > 100 µM

Question: And the EC50 ([2]; Human immunodeficiency virus 1)?
Answer: > 100 µM

Question: What does the source list for `Nc1nc(O)c2ncn([C@H]3CS[C@H](CO)O3)c2n1`?
Answer: IC50 [1]: > 100 µM; EC50 ([2]; Human immunodeficiency virus 1): > 100 µM

Question: What does the source list for `Nc1nc(=O)n([C@H]2CS[C@H](CO)O2)cc1Cl`?
Answer: IC50 [1]: > 100 µM; EC50 ([2]; Human immunodeficiency virus 1): > 100 µM

Question: With `Nc1ccn([C@@H]2CS[C@H](CO)O2)c(=O)n1` (stereo in doubt; 13) [LAMIVUDINE] as the molecule, how does the EC50 [2] read?
Answer: 0.0018 µM

Question: `Nc1ccn([C@@H]2CS[C@H](CO)O2)c(=O)n1` (stereo in doubt; 14) [LAMIVUDINE] was tested. Which IC50 [1] did it give?
Answer: > 100 µM

Question: And the EC50 [2]?
Answer: 10.1 µM

Question: For `Nc1ccn([C@@H]2CS[C@H](CO)O2)c(=O)n1` (stereo in doubt; form 1) [LAMIVUDINE], which EC50 [2] is on record?
Answer: 0.21 µM

Question: Which EC50 [2] does the source give for `Nc1ccn([C@@H]2CS[C@H](CO)O2)c(=O)n1` (stereo in doubt; form 2) [LAMIVUDINE] here?
Answer: 0.06 µM

Question: `Nc1nc(=O)n([C@@H]2CS[C@H](CO)O2)cc1F` [EMTRICITABINE] was tested. Which IC50 [1] did it give?
Answer: > 100 µM

Question: And the EC50 ([2]; Human immunodeficiency virus 1)?
Answer: 0.0013 µM

Question: What does the source list for `Cc1cn([C@H]2C[C@H](N=[N+]=[N-])[C@@H](CO)O2)c(=O)[nH]c1=O` [ZIDOVUDINE]?
Answer: IC50 [1]: > 100 µM; EC50 ([2]; Human immunodeficiency virus 1): 0.004 µM
